A short description of series [1]: Cytotoxicity against human SKOV3 cells assessed as growth inhibition after 48 hrs by SRB assay. Type of series: functional, SK-OV-3. In short, it runs like this:
(§1)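 Cells kept at 37 °C, 5% CO2, up to passage 15. Plated at 7500 cells/well in DMEM with 5% FBS and 1% gentamycin, grown 24 h, then given 10-fold serial dilutions for 48 h. Fixed with 10% TCA (final), SRB-stained, read at 540 nm, normalized at 630 nm. GI50 is the concentration halving net protein staining versus controls, taken from optical density data.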
For orientation: The SRB assay estimates cell density from bound dye.

In series [2] the test system is NCI-H460. Briefly: Cytotoxicity against human NCI-H460 cells assessed as growth inhibition after 48 hrs by SRB assay. Type of series: functional. A digest of the protocol: as §1
Series [3] is described as follows: Cytotoxicity against human DU145 cells assessed as growth inhibition after 48 hrs by SRB assay. Type of series: functional, DU-145. A digest of the protocol:
as §1

Series [4] deals with T1, Leucine aminopeptidase (Sus scrofa, UniProt Q29571).
T1 sequence (Q29571 whole entry): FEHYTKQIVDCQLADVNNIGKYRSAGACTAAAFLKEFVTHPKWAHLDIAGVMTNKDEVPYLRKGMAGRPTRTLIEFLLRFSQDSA
Briefly: Activity at porcine leucine aminopeptidase by HPLC analysis. Type of series: ADME. The settings on record: pig. In short, it runs like this: (§2)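 Porcine kidney microsomal LAP; units defined with 24 mM L-leucine p-nitroanilide in 50 mM sodium phosphate pH 7.2 at 37 °C. Enzyme preincubated in the same buffer at 37 °C, then substrate added. Aliquots were quenched with acetonitrile on ice, centrifuged and run on C18 HPLC (acetonitrile/water, 0.05% TFA, 1.0 mL/min, 22 °C, diode-array UV). Cleavage % from the parent/prodrug peak-area ratio; amounts from calibration curves.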

Series [5] concerns the target T1, Leucine aminopeptidase. Briefly: Prodrug conversion assessed as porcine leucine aminopeptidase-mediated compound cleavage by HPLC analysis. Type of series: ADME. The note with it: pig. A digest of the protocol: as §2
A short description of series [6]: Cytotoxicity against human SKOV3 cells assessed as growth inhibition using compound dissolved in DMSO after 48 hrs by SRB assay. Type of series: functional. The settings on record: SK-OV-3, 48 h. A digest of the protocol: as §1
In series [7] the test system is NCI-H460. Briefly: Cytotoxicity against human NCI-H460 cells assessed as growth inhibition using compound dissolved in DMSO after 48 hrs by SRB assay. Type of series: functional. The note with it: NCI-H460, 48 h. A digest of the protocol:
as §1

Series [8] is described as follows: Cytotoxicity against human DU145 cells assessed as growth inhibition using compound dissolved in DMSO after 48 hrs by SRB assay. Type of series: functional. The settings on record: DU-145, 48 h. In short, it runs like this: as §1
Series [9] in a line: Cytotoxicity against human SKOV3 cells assessed as growth inhibition using compound dissolved in water after 48 hrs by SRB assay. Type of series: functional. The note with it: SK-OV-3, 48 h. In short, it runs like this:
as §1

Series [10] relates to NCI-H460. Briefly: Cytotoxicity against human NCI-H460 cells assessed as growth inhibition using compound dissolved in water after 48 hrs by SRB assay. Type of series: functional. The settings on record: NCI-H460, 48 h. A digest of the protocol:
as §1

A short description of series [11]: Cytotoxicity against human DU145 cells assessed as growth inhibition using compound dissolved in water after 48 hrs by SRB assay. The settings on record: DU-145, 48 h. Type of series: functional. A digest of the protocol: as §1
The target of series [12] is T2, Tubulin (Bos taurus) (UniProt Q6B856+Q862L2+Q862F3). Put plainly: Displacement of [3H]colchicine from bovine brain tubulin at 5 uM after 10 mins by scintillation counting analysis. In short, it runs like this: (§3)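 1.0 μM tubulin with 5.0 μM [3H]colchicine and inhibitor at 1.0 or 5.0 μM. Buffer: 5% DMSO, 1.0 M monosodium glutamate pH 6.6, 0.5 mg/mL BSA, 0.1 M glucose-1-phosphate, 1.0 mM MgCl2, 1.0 mM GTP. Incubated 10 min at 37 °C, stopped with ice-cold water, collected on DEAE-cellulose filters and scintillation counted. Corrected for filter binding without tubulin; % inhibition against no-inhibitor controls.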

In another series the target is Tubulin (Bos taurus, UniProt Q6B856+Q862L2+Q862F3). Put plainly: Inhibition of bovine brain tubulin polymerization preincubated for 15 mins by spectrophotometric analysis. In short, it runs like this: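 Purified bovine brain tubulin, 1.0 mg/mL (10 μM), in 0.8 M monosodium glutamate pH 6.6 with 4% DMSO and varied compound. Temperature jumped from 0 to 30 °C; turbidity at 350 nm followed for 20 min.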

Series [13] can be described thus: Retention time of the compound by HPLC analysis. Type of series: physicochemical. A digest of the protocol:
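Reversed-phase C18 HPLC (4.6 × 150 mm, 5 μm) at 25 °C with diode-array detection at 190–400 nm. Acetonitrile against water or 0.1% TFA/water. Gradient 10% to 100% acetonitrile over 40 min, or in method C 10% acetonitrile for 5 min then to 100% over 5–25 min, at 1.0 mL/min.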

The target in series [14] is T2, Tubulin (Bos taurus). Briefly: Displacement of [3H]colchicine from bovine brain tubulin at 1 uM after 10 mins by scintillation counting analysis. In short, it runs like this: as §3
(Loss of bound radioactivity is the signal in a displacement assay; it reports binding, not function.)

For series [15], the target named is T1, Leucine aminopeptidase. Briefly: Prodrug conversion assessed as porcine leucine aminopeptidase-mediated compound cleavage after 24 hrs using 3.6 units of enzyme by HPLC analysis. Type of series: ADME. The note with it: pig. A digest of the protocol: as §2

The GI50 is the concentration that inhibits growth by half. What is called inhibition is the change of the read-out against control, counted positive when it falls. Low readings indicate a weak effect, high ones a strong effect. One may read the IC50 as the point on the concentration scale where inhibition reaches its midpoint. Lower therefore signals inhibition by little substance.

For the molecule `COc1ccc(/C=C\c2cc(OC)c(OC)c(OC)c2)c(NC(=O)[C@@H](N)CO)c1.Cl`, the GI50 is 51.6 nM in [1], 31.7 nM with NCI-H460 [2] and 48.4 nM in series [3]. On Leucine aminopeptidase [4], this molecule registered an Activity of 1.2 µM/min. Further, at Leucine aminopeptidase [5], the Drug metabolism was determined as 62%.

On to `COc1ccc(/C=C\c2cc(OC)c(OC)c(OC)c2)c(NC(=O)[C@@H](N)CO)c1NC(=O)[C@@H](N)CO`, for which the GI50 came to 25900 nM in [1], 24400 nM in the series with NCI-H460 [2] and 33600 nM in series [3]. Moreover, at Leucine aminopeptidase [5], the Drug metabolism result is “metabolite_notdetected”.

For `COc1ccc(/C=C/c2cc(OC)c(OC)c(OC)c2)c(NC(=O)CN)c1.Cl`, the GI50 came to 427 nM in series [6]; 418 nM in the series with NCI-H460 [7]; 630 nM in series [8]; 426 nM in series [9]; 380 nM with NCI-H460 [10]; 674 nM in series [11]. On Leucine aminopeptidase [5], the Drug metabolism came to 100%.

Consider `COc1ccc2c(c1N)CCCC=C2c1cc(OC)c(OC)c(OC)c1`, for which the GI50 was 0.137 nM in series [1] (Homo sapiens, SK-OV-3, 48 h); 1.85 nM in the series with NCI-H460 [2] (Homo sapiens, NCI-H460, 48 h); 2.26 nM in [3] (Homo sapiens, DU-145, 48 h). Also, at Tubulin (Bos taurus) [12], the inhibition worked out at 82%. Besides, the half-inhibitory concentration (IC50) on Tubulin was determined as 1300 nM.

With `COc1ccc2c(c1NC(=O)CN)CCCC=C2c1cc(OC)c(OC)c(OC)c1`, the GI50 in series [1] (Homo sapiens, SK-OV-3, 48 h) was determined as 195 nM; in the series on NCI-H460 [2] (Homo sapiens, NCI-H460, 48 h) it was 566 nM; in [3] (Homo sapiens, DU-145, 48 h), 507 nM.

Take `COc1ccc(/C=C\c2cc(OC)c(OC)c(OC)c2)cc1NC(=O)[C@@H](N)CO` [OMBRABULIN]: the 50% growth inhibitory concentration (GI50) in [1] is 9.02 nM; in the series with NCI-H460 [2], 24.1 nM; in [3], 16.4 nM. This molecule also came in with an IC50 on Tubulin of 14000 nM. In addition, on Leucine aminopeptidase [5], the Drug metabolism worked out at 95%.

Take `COc1ccc(/C=C\c2cc(OC)c(OC)c(OC)c2)c(NC(=O)[C@@H](N)CO)c1NC(=O)[C@@H](N)CO.Cl.Cl`: the 50% growth inhibitory concentration (GI50) (in series [1]; in the series on NCI-H460 [2]; in [3]) was over 86600 nM in each case. Further, the Drug metabolism entry at Leucine aminopeptidase [5] is “metabolite_notdetected”.

In series [13], `COc1ccc2c(c1N)CCC=C2c1cc(OC)c(OC)c(OC)c1` gave a Retention_time of 12.1 min.

As to `COc1ccc(/C=C\c2cc(OC)c(OC)c(OC)c2)cc1O` [COMBRETASTATIN A4], the GI50 in [1] (Homo sapiens, SK-OV-3, 48 h) was 5.06 nM; with NCI-H460 [2] (Homo sapiens, NCI-H460, 48 h), 5 nM; in [3] (Homo sapiens, DU-145, 48 h) it was 6.02 nM. At Tubulin (Bos taurus) [14], this molecule displayed an inhibition of 84%.

As for `COc1ccc(/C=C\c2cc(OC)c(OC)c(OC)c2)c(NC(=O)CN)c1`, the GI50 turned out to be 32.3 nM in series [1] (Homo sapiens, SK-OV-3, 48 h); 53.2 nM with NCI-H460 [2] (Homo sapiens, NCI-H460, 48 h); 43.6 nM in series [3] (Homo sapiens, DU-145, 48 h).

In the case of `COc1ccc2c(c1NC(=O)[C@@H](N)CO)CCCC=C2c1cc(OC)c(OC)c(OC)c1.Cl`, in series [1], the 50% growth inhibitory concentration (GI50) turned out to be 47000 nM. The Drug metabolism at Leucine aminopeptidase [15] and on Leucine aminopeptidase [5] was under 10% in each case.

As to `COc1ccc(/C=C\c2cc(OC)c(OC)c(OC)c2)cc1NC(=O)[C@@H](N)CO.Cl`, the figures for the concentration for 50% growth inhibition (GI50) (in [1]; with NCI-H460 [2]; in series [3]) were 3.96 nM, 3.87 nM and 3.34 nM, respectively. The 50% inhibitory concentration (IC50) on Tubulin stood at 13000 nM. Further, the Drug metabolism on Leucine aminopeptidase [5] was found to be 95%.

Consider `COc1ccc(/C=C\c2cc(OC)c(OC)c(OC)c2)c(N)c1.Cl`, for which the GI50 was 7.35 nM in [1], 26.3 nM with NCI-H460 [2] and 28.5 nM in series [3]. In addition, the IC50 on Tubulin worked out at 2500 nM.

Source of the values: ChEMBL document CHEMBL3763088, “Design, synthesis, and biological evaluation of water-soluble amino acid prodrug conjugates derived from combretastatin, dihydronaphthalene, and benzosuberene-based parent vascular disrupting agents” (Bioorg Med Chem, 2016).
